Assay results published in ChEMBL document CHEMBL4622930, “Synthesis and biological evaluation of novel isothiazoloquinoline quinone analogues” (Bioorg Med Chem Lett, 2020).

How the values were obtained:
A549 [1] = experiment: Antiproliferative activity against human A549 cells assessed as reduction in cell viability measured after 48 hrs MTT assay; assay type: functional, cell-based; conditions: A549, 48 h
Method in brief: (§1)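 Cells (MDA-MB-231, MCF-7, MCF-10A, HT-29, A549) exposed to compounds for 48 h, then viability read by MTT. IC50 is the concentration giving 50% inhibition of viability. Means ± SD of three independent experiments.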

MCF-10A = experiment: Cytotoxicity against human MCF10A cells assessed as reduction in cell viability measured after 48 hrs MTT assay; assay type: cell-based; method in brief: as §1
[2] = target: NAD(P)H dehydrogenase [quinone] 1 (Homo sapiens) (UniProt P15559); experiment: Substrate activity at human NQO1 assessed as amount of NADH oxidation assessed per umol NQO1
Method in brief: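 Quinones at 20 μM coincubated with NADH with and without human NQO1. Rate of NADH oxidation measured.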

MDA-MB-231 [3] = experiment: Antiproliferative activity against human MDA-MB-231 cells assessed as reduction in cell viability measured after 48 hrs MTT assay; assay type: functional, cell-based; conditions: MDA-MB-231, 48 h; method in brief: as §1
HT-29 = experiment: Antiproliferative activity against human HT-29 cells assessed as reduction in cell viability measured after 48 hrs MTT assay; assay type: functional, cell-based; conditions: HT-29, 48 h; method in brief: as §1
MCF7 = experiment: Antiproliferative activity against human MCF7 cells assessed as reduction in cell viability measured after 48 hrs MTT assay; assay type: functional, cell-based; conditions: MCF7, 48 h; method in brief: as §1
A549 [4] = experiment: Induction of ROS generation in human A549 cells at 2 uM measured after 24 hrs by DCFH-DA probe based flow cytometry (reference value: 4.92 %); assay type: functional
A549 [5] = experiment: Potency index, ratio of BBI608 activity to test compound activity for induction of apoptosis in human A549 cells measured after 24 hrs by annexinV-FITC/propidium iodide staining based flow cytometry; assay type: functional
Method in brief: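 A549 cells given test compound or BBI608, each at 2 μM, for 24 h, then stained with Annexin V-FITC/propidium iodide for 15 min. Apoptosis rate by flow cytometry; the ratio compares rates at the same concentration.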

MDA-MB-231 [6] = experiment: Effect on total STAT3 level in human MDA-MB-231 cells at 2 to 8 uM measured after 2 hrs by Western blot analysis; assay type: cell-based; conditions: mda-mb-231, 2 h
Method in brief: (§2)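 MDA-MB-231 cells incubated for 2 h with test compound at 2, 4 or 8 μM, or with DMSO vehicle. Phospho-STAT3 and total STAT3 detected by western blot.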

A549 [7] = experiment: Induction of apoptosis in human A549 cells assessed as live cells at 1 uM measured after 24 hrs by annexinV-FITC/propidium iodide staining based flow cytometry (reference value: 95.5 %); assay type: functional
A549 [8] = experiment: Induction of apoptosis in human A549 cells assessed as early apoptotic cells at 2 uM measured after 24 hrs by annexinV-FITC/propidium iodide staining based flow cytometry (reference value: 0.25 %); assay type: functional
A549 [9] = experiment: Induction of apoptosis in human A549 cells assessed as late apoptotic cells at 1 uM measured after 24 hrs by annexinV-FITC/propidium iodide staining based flow cytometry (reference value: 3.70 %); assay type: functional
A549 [10] = experiment: Induction of apoptosis in human A549 cells assessed as necrotic cells at 2 uM measured after 24 hrs by annexinV-FITC/propidium iodide staining based flow cytometry (reference value: 0.54 %); assay type: functional
A549 [11] = experiment: Induction of apoptosis in human A549 cells assessed as early apoptotic cells at 1 uM measured after 24 hrs by annexinV-FITC/propidium iodide staining based flow cytometry (reference value: 0.25 %); assay type: functional
[12] = target: Signal transducer and activator of transcription 3 (Homo sapiens) (UniProt P40763); experiment: Inhibition of STAT3 phosphorylation in human MDA-MB-231 cells measured after 2 hrs by Western blot analysis; assay type: cell-based; method in brief: as §2
A549 [13] = experiment: Induction of apoptosis in human A549 cells assessed as necrotic cells at 1 uM measured after 24 hrs by annexinV-FITC/propidium iodide staining based flow cytometry (reference value: 0.54 %); assay type: functional
A549 [14] = experiment: Induction of apoptosis in human A549 cells measured after 24 hrs by annexinV-FITC/propidium iodide staining based flow cytometry; assay type: functional, cell-based
A549 [15] = experiment: Induction of ROS generation in human A549 cells at 2 uM measured after 24 hrs by DCFH-DA probe based flow cytometry relative to BBI608; assay type: functional
A549 [16] = experiment: Induction of apoptosis in human A549 cells assessed as live cells at 2 uM measured after 24 hrs by annexinV-FITC/propidium iodide staining based flow cytometry (reference value: 95.5 %); assay type: functional
A549 [17] = experiment: Induction of apoptosis in human A549 cells assessed as late apoptotic cells at 2 uM measured after 24 hrs by annexinV-FITC/propidium iodide staining based flow cytometry (reference value: 3.70 %); assay type: functional

Chain of NAD(P)H dehydrogenase [quinone] 1 (Homo sapiens) (P15559 whole entry): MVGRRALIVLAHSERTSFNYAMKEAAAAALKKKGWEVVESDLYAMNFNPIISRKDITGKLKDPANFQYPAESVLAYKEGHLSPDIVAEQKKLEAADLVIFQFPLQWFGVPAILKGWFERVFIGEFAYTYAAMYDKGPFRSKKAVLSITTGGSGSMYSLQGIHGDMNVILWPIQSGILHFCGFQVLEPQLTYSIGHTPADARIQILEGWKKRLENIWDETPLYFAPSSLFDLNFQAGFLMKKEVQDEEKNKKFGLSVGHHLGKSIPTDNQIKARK
Chain of Signal transducer and activator of transcription 3 (Homo sapiens) (P40763 whole entry): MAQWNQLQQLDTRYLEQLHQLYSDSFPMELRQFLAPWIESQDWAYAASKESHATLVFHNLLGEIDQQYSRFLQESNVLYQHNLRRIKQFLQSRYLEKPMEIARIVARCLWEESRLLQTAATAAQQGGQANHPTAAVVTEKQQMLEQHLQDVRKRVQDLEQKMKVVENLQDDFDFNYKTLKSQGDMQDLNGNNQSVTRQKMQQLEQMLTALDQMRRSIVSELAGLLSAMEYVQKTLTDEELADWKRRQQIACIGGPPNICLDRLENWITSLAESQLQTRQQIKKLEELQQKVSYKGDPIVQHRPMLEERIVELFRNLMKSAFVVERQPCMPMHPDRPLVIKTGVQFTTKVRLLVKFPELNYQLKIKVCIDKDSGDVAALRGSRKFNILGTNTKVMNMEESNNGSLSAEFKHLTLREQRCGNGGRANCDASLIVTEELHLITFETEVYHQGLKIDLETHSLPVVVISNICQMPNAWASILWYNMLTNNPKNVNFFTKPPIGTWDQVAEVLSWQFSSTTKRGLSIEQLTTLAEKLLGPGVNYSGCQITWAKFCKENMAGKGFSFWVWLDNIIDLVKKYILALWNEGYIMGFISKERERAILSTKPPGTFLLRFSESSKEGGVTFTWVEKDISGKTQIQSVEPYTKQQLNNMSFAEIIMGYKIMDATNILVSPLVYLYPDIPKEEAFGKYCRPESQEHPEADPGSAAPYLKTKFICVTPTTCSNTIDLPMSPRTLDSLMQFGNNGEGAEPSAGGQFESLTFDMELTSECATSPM

SMILES | IC50 (A549 [1]) [nM] | IC50 (MCF-10A) [nM] | Activity [2] [µmol/min] | IC50 (MDA-MB-231 [3]) [nM] | IC50 (HT-29) [nM] | IC50 (MCF7) [nM] | Activity (A549 [4]) [%] | Ratio (A549 [5]) | Activity (MDA-MB-231 [6]) | Activity (A549 [7]) [%] | Activity (A549 [8]) [%] | Activity (A549 [9]) [%] | Activity (A549 [10]) [%] | Activity (A549 [11]) [%] | inhibition [12] | Activity (A549 [13]) [%] | Activity (A549 [14]) | Ratio (A549 [15]) | Activity (A549 [16]) [%] | Activity (A549 [17]) [%]
CCc1nsc2c1C(=O)c1c(O)cccc1C2=O | 1380 | 3060 | 97.2 | 2720 | 1660 | 710 | – | – | – | – | – | – | – | – | – | – | – | – | – | –
COc1cccc2c1C(=O)c1snc(-c3ccccc3)c1C2=O | > 40000 | 24600 | 14.6 | 22000 | 28800 | 12100 | – | – | – | – | – | – | – | – | – | – | – | – | – | –
COc1ccc(-c2nsc3c2C(=O)c2cccc(O)c2C3=O)cc1 | 4800 | 1510 | 38.9 | 1460 | 3880 | 1410 | – | – | – | – | – | – | – | – | – | – | – | – | – | –
CCc1nsc2c1C(=O)c1cccnc1C2=O | 1510 | 590 | 28.4 | 340 | 2060 | 1110 | – | – | – | – | – | – | – | – | – | – | – | – | – | –
CCc1nsc2c1C(=O)c1ccccc1C2=O | 700 | 1130 | 122 | 2590 | 2920 | 2340 | – | – | – | – | – | – | – | – | – | – | – | – | – | –
Cc1nsc2c1C(=O)c1ccccc1C2=O | 1710 | 1110 | 68 | 1650 | 2670 | 4090 | – | – | – | – | – | – | – | – | – | – | – | – | – | –
COc1ccc(-c2nsc3c2C(=O)c2c(OC)cccc2C3=O)cc1 | > 40000 | > 40000 | 8.75 | > 40000 | > 40000 | > 40000 | 7.19 | – | – | – | – | – | – | – | – | – | – | – | – | –
Cc1nsc2c1C(=O)c1c(O)cccc1C2=O | 1960 | 920 | 122 | 1670 | 1620 | 920 | – | – | – | – | – | – | – | – | – | – | – | – | – | –
O=C1c2ncccc2C(=O)c2c(-c3ccccc3)nsc21 | 810 | 880 | 174 | 400 | 1200 | 260 | – | – | – | – | – | – | – | – | – | – | – | – | – | –
CCc1nsc2c1C(=O)c1cccc(O)c1C2=O | 2830 | 3020 | 112 | 5810 | 3800 | 3310 | – | – | – | – | – | – | – | – | – | – | – | – | – | –
Cc1nsc2c1C(=O)c1ncccc1C2=O | 3280 | 130 | 219 | 260 | 1520 | 310 | 57.5 | 2.5 | Non-Toxic | 92.7 | 0.33 | 6.53 | 1.49 | 0.17 | Dose-dependent effect | 0.59 | Dose-dependent effect | 3 | 84.8 | 13.4
O=C1c2ccccc2C(=O)c2c(-c3ccccc3)nsc21 | 27500 | 17600 | 5.59 | 10300 | 18800 | > 40000 | – | – | – | – | – | – | – | – | – | – | – | – | – | –
COc1ccc(-c2nsc3c2C(=O)c2cccnc2C3=O)cc1 | 2770 | 1960 | 209 | 730 | 40000 | 1820 | – | – | – | – | – | – | – | – | – | – | – | – | – | –
COc1ccc(-c2nsc3c2C(=O)c2cccc(OC)c2C3=O)cc1 | > 40000 | > 40000 | 18 | > 40000 | > 40000 | > 40000 | – | – | – | – | – | – | – | – | – | – | – | – | – | –
O=C1c2cccnc2C(=O)c2c(-c3ccccc3)nsc21 | 1350 | 170 | 175 | 660 | 2030 | 460 | – | – | – | – | – | – | – | – | – | – | – | – | – | –
COc1ccc(-c2nsc3c2C(=O)c2ccccc2C3=O)cc1 | > 40000 | 29300 | 7.29 | 35200 | 36800 | 37500 | – | – | – | – | – | – | – | – | – | – | – | – | – | –
CC(=O)c1cc2c(o1)C(=O)c1ccccc1C2=O [NAPABUCASIN] | 6690 | 540 | 170 | 1290 | 140 | 630 | 23.5 | – | – | – | 0.16 | – | 0.45 | – | – | – | – | – | 94.4 | 4.98
Cc1nsc2c1C(=O)c1cccc(O)c1C2=O | 1360 | 1370 | 122 | 2670 | 1410 | 1580 | – | – | – | – | – | – | – | – | – | – | – | – | – | –
Cc1nsc2c1C(=O)c1cccnc1C2=O | 1690 | 880 | 180 | 230 | 3030 | 640 | – | – | – | – | – | – | – | – | – | – | – | – | – | –
CCc1nsc2c1C(=O)c1ncccc1C2=O | 1380 | 170 | 91.8 | 1530 | 910 | 360 | – | – | – | – | – | – | – | – | – | – | – | – | – | –
